Bioassay records from PubChem.
A selection: hits, their analogues and other compounds. The true share with any hit is near 4.3%.
PREPL inh: PREPL enzyme inhibitors, primary screen, biochemical, fluorescence polarization | Prolyl endopeptidase-like (Homo sapiens), Q4J6C6 | recombinant PREPL, fluorescence polarization activity-based probe | inhibition, % at 5.96 µM | 320,000 compounds, 0.68% hits | AID 2751, 2010; in the data active means inhibition above about 43%;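 further: 0% = enzyme with DMSO and 100% = wells lacking enzyme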
UBC13 polyUb: UBC13 polyubiquitin chain formation inhibitors, primary screen, biochemical, TR-FRET, uHTS. Ubiquitin-conjugating enzyme E2 N (Homo sapiens), P61088. inhibition, % at 20 µM. 330,000 compounds, 0.47% hits; in the data active means inhibition above about 45%, passing the limit was not always enough
Target sequence (P61088 whole entry, looked up): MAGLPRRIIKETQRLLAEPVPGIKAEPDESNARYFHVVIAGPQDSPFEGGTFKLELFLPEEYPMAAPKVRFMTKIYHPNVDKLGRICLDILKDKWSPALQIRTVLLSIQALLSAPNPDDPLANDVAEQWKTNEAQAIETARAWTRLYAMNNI
Rin1-Abl PPI inh: inhibitors of Rin1-Abl protein binding, primary screen, biochemical, TR-FRET. Tyrosine-protein kinase ABL1 (Homo sapiens) + Ras and Rab interactor 1 (Homo sapiens), …. inhibition, % at 7.35 µM. 360,000 compounds, 0.4% hits. AID 588664, 2011; in the data active means inhibition above about 5%, passing the limit was not always enough
ALR inh: inhibitors of human ALR sulfhydryl oxidase, primary screen, biochemical, H2O2 detection, HRP-luminol luminescence, single point; AID 485317, 2010; inhibition, % (no concentration beside the values); 290,000 compounds, 3.8% hits; purified ALR, DTT oxidation; FAD-linked sulfhydryl oxidase ALR (Homo sapiens), P55789;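 active means mean replicate inhibition above about 79%, with every replicate also reaching it, limit read from the data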
Target sequence (P55789 whole entry, looked up): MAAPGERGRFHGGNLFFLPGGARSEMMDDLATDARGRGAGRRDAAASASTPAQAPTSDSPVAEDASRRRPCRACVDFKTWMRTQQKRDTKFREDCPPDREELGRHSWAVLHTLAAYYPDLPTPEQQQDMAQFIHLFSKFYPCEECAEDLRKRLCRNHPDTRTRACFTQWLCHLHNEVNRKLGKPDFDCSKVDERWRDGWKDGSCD
RBBP9 inhibitor: human RBBP9 inhibitors, primary screen, biochemical, fluorescence polarization, FP-Rh probe, HTS; Serine hydrolase RBBP9 (Homo sapiens), O75884; recombinant RBBP9; inhibition, % at 7.94 µM; 220,000 compounds, 0.2% hits;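 active means inhibition above the campaign mean of all tested compounds plus 3 SD, cut at about 14% in these data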;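 further: plate controls were DMSO wells with RBBP9 for no effect and wells lacking RBBP9 protein for full effect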
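system = RBBP9 protein | input = RBBP9 at 2.5 µM in dispensed solution, before mixing | measured by = fluorescence polarization (mP), excitation 525 nm, emission 598 nm | incubation = enzyme-compound preincubation 30 min, then probe labeling 45 min, 25 °C | buffer or medium = Tris-NaCl-Pluronic buffer, pH 8.0 | compound = single dose 7.94 µM | also added = FP-Rh probe, 375 nM dispensing solution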
SUMO HTRF inh: inhibitors of in vitro SUMOylation cascade, primary screen, biochemical, HTRF, uHTS; inhibition, % at 35 µM; 290,000 compounds, 0.36% hits; HTRF SUMOylation assay, SAE1/SAE2 + UBC9; AID 2006, 2009; in the data active means inhibition above about 50%, passing the limit was not always enough
* marks the source's active call; other numbers are inactive results; . = not tested or not shown.

SMILES	PREPL inh	UBC13 polyUb	Rin1-Abl PPI inh	ALR inh	RBBP9 inhibitor	SUMO HTRF inh
COc1cccc(-c2nc(CS(=O)CC(=O)NC3CCCCC3)c(C)o2)c1 (stereo unspecified)	4.2	1.9	0.4	99.5*	.	-3.0
Cc1nnc(SCC(=O)N2CCCC(C(=O)c3ccc(Cl)cc3)C2)o1 (stereo unspecified)	9.3	17.9	-2.0	-25.2	-9.7	-5.7
O=S1(=O)N[C@H](c2ccccc2)C[C@H](c2ccc(C(F)(F)F)cc2)O1	-13.1	1.4	2.7	-4.7	.	-5.6
N#C/C(C(=O)N1CCOCC1)=C1/SC(Cc2ccccc2Cl)C(=O)N1c1ccccc1 (stereo unspecified)	10.5	1.1	0.3	14.6	-9.1	-2.7
Cc1ccc(SCCN2CCC(C(C)(C)C)CCC2=O)cc1 (stereo unspecified)	25.2	3.0	1.8	-0.7	.	-5.2
CCOC(=O)N1CCC(N(CCN(C)C)C(=S)Nc2cc(Cl)ccc2C)CC1	-2.5	-11.9	0.4	-0.2	-6.9	-8.9
Cc1ccccc1S(=O)(=O)N(C)C[C@H]1OCc2cn(nn2)CCCC(=O)N([C@H](C)CO)C[C@@H]1C	.	.	6.8	.	.	.
CCN1CCSc2ccc(C(=O)NCc3cccc(F)c3)cc21	2.2	14.2	-1.7	98.6*	.	27.9
Cc1noc(C)c1COC(=O)CCN1c2ccccc2Sc2ccccc21	8.7	2.0	5.9	92.7*	-10.7	-12.6
O=C(Nc1ccc(-c2nc3ccc(NC(=O)c4cccs4)cc3[nH]2)cc1)c1cccs1	10.6	41.2	2.7	.	-8.4	55.7*
C=CCN1CCc2c(cc(O)c(O)c2Br)[C@@H](c2ccccc2)C1	14.9	10.2	0.1	98.8*	.	.
Cc1[nH]c2ccccc2c1N=Nc1ccccc1F	7.2	1.8	1.2	98.7*	-5.0	-2.9
CCOC(=O)Cc1csc(NC(=O)CSC2=NCCS2)n1	-2.0	-7.5	0.2	98.5*	.	-3.0
Cc1[nH]c2ccccc2c1/C=C(\C#N)S(=O)(=O)c1ccccc1	2.5	-4.7	0.8	97.2*	-13.2	0.0
[C-]#[N+][C@H](O[C@@H]1O[C@H](CO)[C@@H](O)[C@H](O)[C@H]1O)c1ccccc1	3.3	-6.5	-1.8	-11.3	.	.
Cc1ccsc1C(=O)N(C)CC(=O)N(CC(C)C)c1c(N)n(CC(C)C)c(=O)[nH]c1=O	7.8	-2.7	-2.5	.	.	.
O=C(c1ccc(CS(=O)c2cccc(Cl)c2)o1)N1CCN(c2ccccn2)CC1 (stereo unspecified)	12.8	-0.7	0.1	15.6	.	13.9
Nc1cccc(NC(=O)c2ccco2)c1	-3.8	0.4	-1.4	98.9*	.	6.9
CCCCOC(=O)Cn1c(-c2ccccc2)nc2ccccc2c1=O	7.0	9.3	-1.3	-4.7	-5.5	-11.9
Oc1ccc(/C=N/N2CCCCC2)cc1O	6.9	3.9	0.5	98.8*	.	6.3
CCCOc1ccc(-c2csc(N)n2)cc1[N+](=O)[O-]	1.1	7.0	-4.2	98.5*	-3.5	-1.8
COc1ccc2[nH]c3c(c2c1)CCN1C(=O)C(CC(=O)NCc2cccc(C(F)(F)F)c2)C[C@H](C(=O)N2CCCCC2)[C@@]31CCc1ccccc1 (stereo partly specified)	.	.	0.7	.	.	.
CCn1c(NCc2cc(OC)c(OC)c(OC)c2)nc2ccccc21	-2.8	1.2	1.8	96.7*	.	-3.5
COc1cccc(-c2nc(CS(=O)CC(=O)NC(C)CCc3ccccc3)c(C)o2)c1 (stereo unspecified)	-23.6	6.4	4.1	98.2*	.	-1.8
COc1ccc(CN2CCN(C3CCC3)CC2CCO)c(F)c1 (stereo unspecified)	.	-3.4	-0.1	6.8	.	-4.9
SMILES	PREPL inh	UBC13 polyUb	Rin1-Abl PPI inh	ALR inh	RBBP9 inhibitor	SUMO HTRF inh
NCCc1nnc(SCC(=O)Nc2cccc(Cl)c2)o1	1.7	-2.7	0.3	99.4*	.	4.3
COc1ccccc1/C=N/NC(=O)c1ccc(CN2C(=O)c3cccc4cccc2c34)cc1	-2.6	19.7	0.4	-13.0	-15.4	58.8*
CCN(C(=O)COC(=O)Cc1ccc(F)cc1)c1c(N)n(Cc2ccccc2)c(=O)[nH]c1=O	3.3	1.0	-1.2	0.3	.	.
CNc1c(-n2cc(C(=O)OC)c(C(=O)OC)c2C(=O)OC)c(=O)n(C)c(=O)n1C	17.1	-8.0	-0.5	-28.9	.	8.3
Nc1c(Nc2ccccc2)c2ccccc2oc1=O	34.1	-7.5	-0.4	98.5*	-10.3	-13.9
CC(C)Cn1c(Cc2ccccc2)n[nH]c1=S	-0.7	3.2	4.9	91.6*	-6.2	-6.9
N#C/C(=C/c1ccc(F)cc1)S(=O)(=O)c1ccccc1	7.4	0.6	-3.5	-18.6	-2.7	7.9
